Holding throughout (type): functional
Test [1] deals with Mus musculus. The test can be described thus: Compound was tested for its ability to enhance nonspecific resistance to expt. fungal infection in mice immunosuppressed with cyclophosphamide and infected with candida albicans at 3x 0.1 mg/kg/day; survival increase = 0/6. The essentials:
(§1)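 Groups of 10 mice in a controlled room. Test substance or vehicle (distilled water) was given ip on days 1, 3 and 5. Cyclophosphamide 30 mg/kg po was given on days 2, 4 and 6. One hour after the last cyclophosphamide dose, mice were challenged with C. albicans at a level set for 70–90% mortality within 10 days in vehicle controls. Survival over 10 days was scored as (treated − CP-only survivors)/(unsuppressed control − CP-only survivors).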

In test [2] the test system is Mus musculus. The test can be described thus: Compound was tested for its ability to enhance nonspecific resistance to expt. fungal infection in mice immunosuppressed with cyclophosphamide and infected with candida albicans at 3x100 mg/kg/day; survival increase = 0/6. An outline of the steps: as §1
The test system of test [3] is Mus musculus. The test can be described thus: Compound was tested for its ability to enhance nonspecific resistance to expt. fungal infection in mice immunosuppressed with cyclophosphamide and infected with candida albicans at 3x1 mg/kg/day; survival increase = 1/6. An outline of the steps: as §1
Test [4] relates to Mus musculus. The test can be described thus: Compound was tested for its ability to enhance nonspecific resistance to expt. fungal infection in mice immunosuppressed with cyclophosphamide and infected with candida albicans at 3x10 mg/kg/day; survival increase = 0/6. An outline of the steps: as §1
The subject of test [5] is Mus musculus. The test can be described thus: Compound was tested for its ability to enhance nonspecific resistance to expt. fungal infection in mice immunosuppressed with cyclophosphamide and infected with candida albicans at 3x10 mg/kg/day; survival increase = 1/6. The essentials: as §1
In test [6] the test system is Mus musculus. The test can be described thus: Compound was tested for its ability to enhance nonspecific resistance to expt. fungal infection in mice immunosuppressed with cyclophosphamide and infected with candida albicans at 3x1 mg/kg/day; survival increase = 0/6. The essentials: as §1
Test [7] relates to Mus musculus. The test can be described thus: Compound was tested for its ability to enhance nonspecific resistance to expt. fungal infection in mice immunosuppressed with cyclophosphamide and infected with candida albicans at 3x30 mg/kg/day; survival increase = 1/6. The essentials:
as §1

Test [8] deals with Mus musculus. The test can be described thus: Compound was tested for its ability to enhance nonspecific resistance to expt. fungal infection in mice immunosuppressed with cyclophosphamide and infected with candida albicans at 3x100 mg/kg/day; survival increase = 3/6. The essentials: as §1
The subject of test [9] is Mus musculus. The test can be described thus: Compound was tested for its ability to enhance nonspecific resistance to expt. fungal infection in mice immunosuppressed with cyclophosphamide and infected with candida albicans at 3x 0.1 mg/kg/day; survival increase = 3/6. An outline of the steps: as §1
Test [10] has as its system Mus musculus. The test can be described thus: Compound was tested for its ability to enhance nonspecific resistance to expt. fungal infection in mice immunosuppressed with cyclophosphamide and infected with candida albicans at 3x1 mg/kg/day; survival increase = 3/6. An outline of the steps:
as §1

Test [11] concerns Mus musculus. The test can be described thus: Compound was tested for its ability to enhance nonspecific resistance to expt. fungal infection in mice immunosuppressed with cyclophosphamide and infected with candida albicans at 3x10 mg/kg/day; survival increase = 3/6. An outline of the steps: as §1
Test [12] concerns Mus musculus. The test can be described thus: Compound was tested for its ability to enhance nonspecific resistance to expt. fungal infection in mice immunosuppressed with cyclophosphamide and infected with candida albicans at 3x1 mg/kg/day; survival increase = 2/6. An outline of the steps: as §1
The subject of test [13] is Mus musculus. The test can be described thus: Compound was tested for its ability to enhance nonspecific resistance to expt. fungal infection in mice immunosuppressed with cyclophosphamide and infected with candida albicans at 3x30 mg/kg/day; survival increase = 3/6. The essentials: as §1

Turning to `CC(=O)N[C@@H]1CCCC[C@H]1OCC(=O)N[C@@H](C)C(=O)N[C@H](CCC(=O)O)C(N)=O`, the Survival increase in the test with Mus musculus [1] was determined as 0; with Mus musculus [2] it was 0; in the test with Mus musculus [3], 1; with Mus musculus [4], 0.
Regarding `CCCCCC(=O)NC1CCCCC1OCC(=O)N[C@@H](C)C(=O)N[C@H](CCC(=O)O)C(N)=O` (stereo partly specified), the Survival increase with Mus musculus [1] turned out to be 0; in the test on Mus musculus [5], 1; in the test with Mus musculus [6], 0; in the test with Mus musculus [7], 1.
`CC(C)(N1CC1C#N)N1CC1C(N)=O` (stereo unspecified) [AZIMEXON]: the Survival increase in the test on Mus musculus [8], in the test on Mus musculus [9], in the test on Mus musculus [10] and in the test with Mus musculus [11] was 3 throughout.
Take `CCCCCCCCCCCC(=O)NC1CCCCC1OCC(=O)N[C@@H](C)C(=O)N[C@H](CCC(=O)O)C(N)=O` (stereo partly specified): the Survival increase in the test on Mus musculus [12] was found to be 2; in the test on Mus musculus [1] it was 0; in the test on Mus musculus [11], 3; with Mus musculus [13] it was 3.

Values taken from ChEMBL document CHEMBL1131471, “N-[trans-2-[[2'-(acetylamino)cyclohexyl]oxy]acetyl]-L-alanyl-D-glutamic acid: a novel immunologically active carbocyclic muramyl dipeptide analogue” (1998).
